Compound activity: PubChem, Broad Institute
STK33 inh = inhibitors of human STK33 kinase. 320,000 compounds, 0.073% hits. Q9BYT3. inhibition, % at 10 µM. purified STK33, MBP phosphorylation, ADP-Glo luminescence;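 active means inhibition at or above 25%, using the most active replicate where run in duplicate; inactive means inhibition below 25%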
GSK3 alpha inh = blocks human GSK-3 alpha kinase. ADP-Glo luminescence, 60 min. inhibition, % at 10 µM. 320,000 compounds, 0.1% hits. AID 2650;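 active means more than half of replicates show inhibition above 20%; inconclusive means some but at most half of replicates above 20% inhibition; inactive means no replicate shows inhibition above 20%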;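 further: GST-tagged GSK-3 alpha with peptide substrate and 25 µM ATP; 0% = DMSO neutral wells and 100% = GW8510 positive control wells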
AI-2 QS mod = Vibrio harveyi AI-2 quorum sensing modulation; Vibrio harveyi JMH597 AI-2 luminescence/OD600 ratio, 9 h; hits give low values; strain lacks LuxN and CqsS sensors; 0 = neutral-control median; activity change, % at 7.5 µM; 300,000 compounds, 0.4% hits; AID 2094; in the data active means activity change below about -75%, passing the limit was not always enough; inconclusive means no clear call, values can overlap the other calls;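 further: luminescence divided by OD600 gain over 9 h not by final OD600 alone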
DYRK1A inh = inhibitors of rat Dyrk1A kinase. Q63470. AID 504441. ADP-Glo luminescence, NFATc1 peptide. inhibition, % at 12.5 µM. 310,000 compounds, 0.43% hits; in the data active means inhibition above about 50%;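 further: plate controls were vehicle with enzyme for no effect and no enzyme for full effect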
Rce1 inhib = inhibitors of yeast Ras-converting enzyme | yeast membranes, quenched prenylated peptide cleavage fluorescence | calls only | 290,000 compounds, 0.27% hits | AID 2563;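 active means fall in fluorescence gain of 50% or more versus controls, with final raw signal at or below 3038400; inconclusive means same 50% fall but final raw signal above 3038400; inactive means fall in fluorescence gain under 50%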;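 further: plate controls were neutral control wells for no effect and wells lacking membranes for full effect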
GSK3B inh = human GSK3beta kinase inhibition; GST-GSK3beta kinase, ADP-Glo luminescence, 60 min; hits give low values; activity score (negative = inhibition), % at 10 µM; P49841; 300,000 compounds, 0.038% hits;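 active means more than half of replicate wells score below -50%, meaning over 50% inhibition versus plate controls; inconclusive means some replicates but at most half score below -50%; inactive means no replicate scores below -50%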;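 further: 0% = median DMSO wells and -100% = median GW8510 positive control wells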
Target sequence (P49841 whole entry, looked up): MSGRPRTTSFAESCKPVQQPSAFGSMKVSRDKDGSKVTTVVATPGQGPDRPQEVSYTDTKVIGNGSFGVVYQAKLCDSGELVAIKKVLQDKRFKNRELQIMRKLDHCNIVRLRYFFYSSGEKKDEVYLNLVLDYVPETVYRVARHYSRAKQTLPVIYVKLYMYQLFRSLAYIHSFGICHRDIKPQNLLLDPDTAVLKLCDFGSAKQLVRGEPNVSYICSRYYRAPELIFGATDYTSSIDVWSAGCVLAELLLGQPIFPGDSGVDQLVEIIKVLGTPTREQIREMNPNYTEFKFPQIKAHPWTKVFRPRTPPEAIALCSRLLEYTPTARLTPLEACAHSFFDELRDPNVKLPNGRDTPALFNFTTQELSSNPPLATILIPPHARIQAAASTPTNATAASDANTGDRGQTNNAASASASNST
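Assay system: GST-tagged human GSK3beta kinase, cell-free; Input: 1.6 ng GSK3beta; Medium: Tris/MgCl2 kinase buffer; Timing: 60 min enzyme reaction, room temperature; Signal: ADP-Glo luminescence quantifying ADP generated by kinase; Evaluation: score relative to plate controls; Benchmarks: DMSO neutral wells and GW8510 at 20 µM as positive.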
* marks the source's active call; other numbers are inactive results; i = inactive; ? = inconclusive; / = no result given; + = active, no number. Most compounds without a hit are left out; they make up all but 0.99% or so of the library.

SMILES | STK33 inh | GSK3 alpha inh | AI-2 QS mod | DYRK1A inh | Rce1 inhib | GSK3B inh
Cc1cccc2[nH]c3c(N4CCC5(CC4)OCCO5)ncnc3c12 | 1 | 2 | 17 | 30 | + | -1
O=C(NC(=S)Nc1cc([N+](=O)[O-])ccc1O)C1CC1 | 5 | 7 | -2 | / | i | -8
Cc1cccc(-c2nc3ccccc3c3nncn23)c1 | 53* | 5 | 9 | 58* | i | 0
Cc1ccccc1NS(=O)(=O)c1ccc(C(=O)NCC(c2ccccc2)N(C)C)cc1 (stereo not drawn) | 0 | 1 | 3 | / | + | 1
CCN(CC(=O)NCc1ccc(F)cc1)C(=O)CN1CCN(c2cc(Cl)ccc2C)CC1 | -1 | -2 | -3 | 6 | / | -1
Cc1ccc(C(=O)c2c3ccc(C(F)(F)F)cc3nn2CCC(N)=O)cc1 | 1 | -5 | 2 | 8 | + | 1
OC(CNCCC1C=Nc2ccccc21)Cn1c2ccc(Cl)cc2c2cc(Cl)ccc21 (stereo not drawn) | -1 | 1 | 55 | -2 | + | -1
Cc1ccc(-n2c(=O)c3c4c(sc3n3c(=S)[nH]nc23)CCC4)cc1 | 0 | -6 | 10 | 23 | i | 1
CC1CCCCN1CCNC(=O)c1ccc2c(=O)n(Cc3ccc(Cl)cc3)c(=S)[nH]c2c1 (stereo not drawn) | -4 | -2 | 15 | -5 | i | -3
Cc1cc(C(=O)COC(=O)C2=COCCO2)c(C)n1-c1ccccc1 | 1 | -2 | / | -3 | / | /
Cc1cc(C)n2nc(C(=O)OCC(=O)NNC(=O)c3ccccc3)nc2n1 | 0 | -2 | / | / | / | /
CCOC(=O)C[n+]1ccc2c([nH]c3ccccc32)c1C | -2 | -3 | 19 | 1 | + | 1
CCSc1nnc(NC(=O)CCN2C(=O)C3CCCCC3C2=O)s1 (stereo not drawn) | -1 | 5 | / | / | / | /
COc1ccc(C2=CC3=C(Br)C(=O)C(C)(O)C(=O)C3=CO2)cc1 (stereo not drawn) | 29* | 0 | 38 | 4 | i | 2
O=c1cc(-c2ccc(O)c(O)c2)oc2cc(O)cc(O)c12 | -1 | 27 | 17 | 91* | i | -35
Cc1cc(C(=O)OCC(=O)Nc2ccccc2)c(C)o1 | 0 | 0 | -63 | 1 | i | 3
COc1cc(C2NC(=O)CCC2[N+](=O)[O-])cc(OC)c1OC (stereo not drawn) | 0 | -2 | 8 | 1 | i | 2
CCN1C(=O)[C@H]2[C@@H](c3ccc(-c4cccc(Cl)c4)cc3)N[C@@](C)(C(=O)OC)[C@H]2C1=O | -2 | -6 | 31 | -9 | i | -3
Oc1ccccc1Oc1ncc(Br)c(N2CCOCC2)n1 | 3 | 0 | 7 | 4 | i | -7
CCc1cc(=O)oc2c3c(cc(OCC(=O)NCCCCCC(=O)O)c12)OC(C)(C)CC3 | -1 | 1 | -10 | 19 | + | 3
CCn1nnnc1SCC(=O)Nc1nc(C)c(C)s1 | -1 | 1 | 4 | 0 | + | -2
O=C(COC(=O)C1=COCCO1)NC1CCCCC1 | 0 | -2 | 39 | 3 | i | 2
CC(=O)Nc1ccc(C(=O)OCC(=O)c2ccc(F)cc2)cc1 | -1 | -2 | 4 | 0 | i | -12
CC1=NN(C(N)=S)C(=O)C1N=Nc1ccc(Cl)cc1Cl (stereo not drawn) | 1 | 7 | 26 | 21 | i | 2
Nc1nonc1-n1nnc(C(=O)N/N=C/c2ccoc2)c1CSc1ccccc1 | -1 | 4 | 29 | 1 | + | -1
SMILES | STK33 inh | GSK3 alpha inh | AI-2 QS mod | DYRK1A inh | Rce1 inhib | GSK3B inh
CCOc1ccc(NS(=O)(=O)c2csc(C(N)=O)c2)cc1 | 1 | 0 | -1 | 1 | i | 2
COc1ccc(CC(=O)Nc2ncc([N+](=O)[O-])s2)cc1OC | -1 | 75* | -4 | 44 | i | -45
O=C(O)COCC(=O)Nc1ccc(OCCc2ccccc2)cc1 | -1 | -3 | 7 | 1 | i | 0
COc1ccc(/C=C\c2cc(OC)c(OC)cc2CC[N+](C)(C)C)cc1OC | -1 | -5 | 11 | 0 | + | -3
O=C(CN1C(=O)c2cccc3cccc1c23)Nc1ccc(S(=O)(=O)N2CCOCC2)cc1 | 1 | 1 | -96* | 13 | i | 1
Nc1nnc(SCCOc2cccc(Br)c2)s1 | 0 | -4 | -79* | -1 | i | -2
CCOCc1cc(C)[nH]c(=O)c1C#N | 0 | 4 | 16 | -1 | + | 2
CC(C)(C)c1cc(NC(=O)COC(=O)c2nccnc2N)n(-c2ccccc2)n1 | 1 | 2 | 20 | -5 | i | 0
NS(=O)(=O)c1ccc(N=Nc2ccc(=O)[nH]c2O)cc1 | -2 | 55* | 31 | 0 | i | -33
S=C(NCc1ccco1)Nc1ccc(Br)cn1 | 0 | 2 | 18 | -6 | i | -1
O=C(COc1ncnc2ccccc12)Nc1ccccc1[N+](=O)[O-] | 0 | -3 | 27 | / | i | 1
CCCCN(C)CCNC(=O)c1cc2c(-c3cccc(OC)c3)nn(C)c2s1 | 3 | 4 | 10 | 26 | + | -6
CCCOc1ccc(-c2c(C(=O)N/N=C/c3cccs3)nnn2-c2nonc2N)cc1 | -2 | -1 | 16 | -1 | + | -1
CNc1nc(N)c([N+](=O)[O-])c(NCC2CCCO2)n1 (stereo not drawn) | 4 | 47 | -9 | / | i | -27
CN(Cc1ccc(C(F)(F)F)cc1)C(=O)C1CC(=O)N(Cc2ccco2)C1 (stereo not drawn) | 1 | -2 | / | 0 | / | /
CC1=Nc2cc(C(=O)O)ccc2Sc2ccc(C)cc21 | 1 | -4 | -90* | -1 | i | 1
COc1ccccc1C(CNC(=O)c1oc2ccccc2c1C)N1CCCC1 (stereo not drawn) | -1 | -11 | / | -1 | / | /
COc1ccccc1CNC(=O)c1ccccc1N | -2 | -2 | 24 | 1 | + | 1
COc1ccc(Nc2nc(N)c(C(=O)c3ccc(F)cc3)s2)cc1 | 3 | 62* | 7 | -3 | i | -45
Cc1cccc(NC(=O)CCc2ccccc2)c1 | 0 | 0 | -85* | 0 | i | 0
Cc1ccn2c(=O)c(NC(=O)COc3ccccc3)c(C)nc2c1 | 0 | -2 | 21 | 4 | i | 5
Nc1nc2c(ncn2COC(CO)CO)c(=O)[nH]1 | 0 | 0 | 19 | -3 | + | -1
COc1cccc(C2C3=C(CC(C)(C)CC3=O)Nc3n[nH]c(C)c32)c1 (stereo not drawn) | -1 | 78* | -10 | 7 | i | -86*
Cc1c(C)c2c(OCC(=O)NCc3ccncc3)cc3c(c2oc1=O)CCC(C)(C)O3 | -1 | -2 | 22 | 2 | + | 0
O=C(COC(=O)c1cc(=O)[nH]c2ccccc12)NCc1ccc(Cl)cc1 | 0 | 0 | / | / | / | /
